Data from PMC7003538 (Biochemistry, 2019).

Assays:
Experiment in all cases: UV-Vis spectral titration
Assay type in all cases: binding
[1] = target: CYP3A4 (Homo sapiens, UniProt P08684, F213Y/S18F)
Procedure, shortened: (§1)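 Human CYP3A4 (NF-14 construct, C-terminal pentahistidine tag, pCWori+ vector), wild type or F213 mutant, was incorporated into POPC Nanodiscs. The enzyme at 1-2 µM was titrated at 37 °C with test compound added in methanol (final methanol <1.5%), and UV-Vis spectra were read for the heme high-spin shift. Mixed titrations kept a fixed 1:12 steroid:second-substrate molar ratio.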

[2] = target: CYP3A4 (Homo sapiens, UniProt P08684, S18F)
CYP3A4 (Homo sapiens, UniProt P08684, S18F), sequence (P08684 13-503 S18F limits assumed): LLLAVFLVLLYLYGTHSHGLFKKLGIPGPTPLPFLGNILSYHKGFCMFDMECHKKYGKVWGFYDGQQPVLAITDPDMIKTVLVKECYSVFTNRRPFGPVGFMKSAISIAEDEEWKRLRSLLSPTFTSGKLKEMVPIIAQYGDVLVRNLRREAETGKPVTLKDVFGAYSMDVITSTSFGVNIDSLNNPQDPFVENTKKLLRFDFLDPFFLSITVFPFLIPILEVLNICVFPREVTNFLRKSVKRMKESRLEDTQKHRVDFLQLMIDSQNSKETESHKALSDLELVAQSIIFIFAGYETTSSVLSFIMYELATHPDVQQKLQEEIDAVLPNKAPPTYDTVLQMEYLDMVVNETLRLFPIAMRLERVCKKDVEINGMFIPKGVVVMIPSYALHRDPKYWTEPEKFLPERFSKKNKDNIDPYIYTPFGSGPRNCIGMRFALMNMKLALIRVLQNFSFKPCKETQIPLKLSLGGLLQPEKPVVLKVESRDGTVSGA
Procedure, shortened: as §1

[3] = target: CYP3A4 (Homo sapiens, UniProt P08684, F213S/S18F)
CYP3A4 (Homo sapiens, UniProt P08684, F213S/S18F), sequence (P08684 13-503 S18F/F213S limits assumed): as the sequence (P08684 13-503 S18F limits assumed) above, with F201S counted along it
Procedure, shortened: as §1

[4] = target: CYP3A4 (Homo sapiens, UniProt P08684, F213A/S18F)
CYP3A4 (Homo sapiens, UniProt P08684, F213A/S18F), sequence (P08684 13-503 S18F/F213A limits assumed): as the sequence (P08684 13-503 S18F limits assumed) above, with F201A counted along it
Procedure, shortened: as §1

CYP3A4 (Homo sapiens, UniProt P08684, F213Y/S18F), sequence (P08684 13-503 S18F/F213Y limits assumed): as the sequence (P08684 13-503 S18F limits assumed) above, with F201Y counted along it

Kd [1]: 21.8 µM
Kd [2]: 31 µM
Kd [3]: 24.2 µM
Kd [4]: 24.3 µM
Compound: CC(=O)[C@H]1CC[C@H]2[C@@H]3CCC4=CC(=O)CC[C@]4(C)[C@H]3CC[C@]12C [progesterone]
